Experimental data published in ChEMBL document CHEMBL1135676, “Comparative molecular field analysis of substrates for an aryl sulfotransferase based on catalytic mechanism and protein homology modeling” (J Med Chem, 2002).

Tests used:
[1] = substrate: CCCCCC[C@H](O)c1ccccc1; experiment: (§1) Apparent Michaelis constant (Km) against Arylsulfotransferase (AST IV)
Outline: (§2)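 Recombinant rat hepatic AST IV, expressed in E. coli and purified. Each reaction held 1.0 μg enzyme, 0.2 mM PAPS, 8.3 mM 2-mercaptoethanol, varying substrate and 0.25 M potassium phosphate at pH 7.0. Mixtures were preincubated 2 min at 37 °C, started with enzyme, run 10 min at 37 °C and stopped with methanol. Substrate-dependent PAP formation was read by HPLC and corrected with substrate-free controls. kcat is in min⁻¹ and apparent Km in M.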

[2] = substrate: OCc1c[nH]c2ccccc12; experiment: as §1; outline: as §2
[3] = substrate: Cc1ccc(O)cc1; experiment: as §1; outline: as §2
[4] = substrate: CCCCCc1ccc(O)cc1; experiment: as §1; outline: as §2
[5] = substrate: Cc1ccc(CO)cc1; experiment: as §1; outline: as §2
[6] = substrate: CCCc1ccc(CO)cc1; experiment: as §1; outline: as §2
[7] = substrate: C[C@@H](O)c1ccccc1; experiment: as §1; outline: as §2
[8] = substrate: CCCCc1ccc(O)cc1; experiment: as §1; outline: as §2
[9] = substrate: OCc1ccoc1; experiment: as §1; outline: as §2
[10] = substrate: CCCc1ccc(O)cc1; experiment: as §1; outline: as §2
[11] = biological target: Aryl sulfotransferase IV (Rattus norvegicus); experiment: as §1; outline: as §2
[12] = substrate: CCCCC[C@H](O)c1ccccc1; experiment: as §1; outline: as §2
[13] = substrate: ONc1ccccc1; experiment: as §1; outline: as §2
[14] = substrate: CCCC[C@H](O)c1ccccc1; experiment: as §1; outline: as §2
[15] = substrate: O=[N+]([O-])c1ccc(O)c(Cl)c1; experiment: as §1; outline: as §2
[16] = substrate: CN[C@H](C)[C@H](O)c1ccccc1; experiment: as §1; outline: as §2
[17] = substrate: CN(O)c1ccccc1; experiment: as §1; outline: as §2
[18] = substrate: CN[C@@H](C)C(O)c1ccccc1; experiment: as §1; outline: as §2
[19] = substrate: CCCN(O)c1ccccc1; experiment: as §1; outline: as §2
[20] = substrate: COC(=O)[C@@H](N)Cc1ccc(O)cc1; experiment: as §1; outline: as §2
[21] = substrate: CCC[C@H](O)c1ccccc1; experiment: as §1; outline: as §2
[22] = substrate: CCCCCCCCCc1ccc(O)cc1; experiment: as §1; outline: as §2
[23] = substrate: CC(=O)Nc1ccc(O)cc1; experiment: as §1; outline: as §2
[24] = substrate: OC1CCCc2ccccc21; experiment: as §1; outline: as §2
[25] = substrate: OCc1ccc2ccccc2c1; experiment: as §1; outline: as §2
[26] = substrate: ONc1ccc(Cl)cc1; experiment: as §1; outline: as §2
[27] = substrate: O=[N+]([O-])c1ccc(CO)cc1; experiment: as §1; outline: as §2
[28] = substrate: CC(C)[C@H](O)c1ccccc1; experiment: as §1; outline: as §2
[29] = substrate: CCc1ccc(O)cc1; experiment: as §1; outline: as §2
[30] = substrate: CCCCCCCc1ccc(O)cc1; experiment: as §1; outline: as §2
[31] = substrate: OCc1ccccc1; experiment: as §1; outline: as §2
[32] = substrate: CCCCc1ccc(CO)cc1; experiment: as §1; outline: as §2
[33] = substrate: CCCCCCCc1ccc(CO)cc1; experiment: as §1; outline: as §2
[34] = substrate: [H][C@]12CC3(c4ccc(O)cc4)C[C@]([H])(C1)C[C@@]([H])(C3)C2; experiment: as §1; outline: as §2
[35] = substrate: CCCCCCc1ccc(CO)cc1; experiment: as §1; outline: as §2
[36] = substrate: OCc1cccc2ccccc12; experiment: as §1; outline: as §2
[37] = substrate: CCN(O)c1ccccc1; experiment: as §1; outline: as §2
[38] = substrate: CCCCCc1ccc(CO)cc1; experiment: as §1; outline: as §2
[39] = substrate: C[C@H](O)c1ccccc1; experiment: as §1; outline: as §2
[40] = substrate: O=C(CBr)Nc1ccc(O)cc1; experiment: as §1; outline: as §2
[41] = substrate: Oc1ccc(-c2ccccc2)cc1; experiment: as §1; outline: as §2
[42] = substrate: CC[C@H](O)c1ccccc1; experiment: as §1; outline: as §2
not read [43] = substrate: Oc1ccccc1; experiment: not read
not read [44] = substrate: Oc1ccc2ccccc2c1; experiment: not read

B1: Sulfotransferase 1A1 (Rattus norvegicus) (protein)
chain: MEFSRPPLVHVKGIPLIKYFAETIGPLQNFTAWPDDLLISTYPKSGTTWMSEILDMIYQGGKLEKCGRAPIYARVPFLEFKCPGVPSGLETLEETPAPRLLKTHLPLSLLPQSLLDQKVKVIYIARNAKDVVVSYYNFYNMAKLHPDPGTWDSFLENFMDGEVSYGSWYQHVKEWWELRHTHPVLYLFYEDIKENPKREIKKILEFLGRSLPEETVDSIVHHTSFKKMKENCMTNYTTIPTEIMDHNVSPFMRKGTTGDWKNTFTVAQNERFDAHYAKTMTDCDFKFRCEL
[1]
  Km: 20 µM
  Vmax: 0.0052 µM/min
[2]
  Km: 29 µM
  Vmax: 0.0332 µM/min
[3]
  Km: 10 µM
  Vmax: 0.32 µM/min
[4]
  Km: 9 µM
  Vmax: 0.208 µM/min
[5]
  Km: 600 µM
  Vmax: 0.508 µM/min
[6]
  Km: 40 µM
  Vmax: 0.178 µM/min
[7]
  Km: 1730 µM
  Vmax: 0.0206 µM/min
[8]
  Km: 5 µM
  Vmax: 0.296 µM/min
[9]
  Km: 960 µM
  Vmax: 0.0102 µM/min
[10]
  Km: 6 µM
  Vmax: 0.427 µM/min
[11]
  Km: 60 µM
  Vmax: 0.182 µM/min
[12]
  Km: 7 µM
  Vmax: 0.0021 µM/min
[13]
  Km: 230 µM
  Vmax: 0.043 µM/min
[14]
  Km: 10 µM
  Vmax: 0.0305 µM/min
[15]
  Km: 5 µM
  Vmax: 0.028 µM/min
[16]
  Km: 11000 µM
  Vmax: 0.0404 µM/min
[17]
  Km: 119 µM
  Vmax: 0.085 µM/min
[18]
  Km: 6990 µM
  Vmax: 0.0225 µM/min
[19]
  Km: 161 µM
  Vmax: 0.0986 µM/min
[20]
  Km: 4000 µM
  Vmax: 0.35 µM/min
[21]
  Km: 360 µM
  Vmax: 0.0085 µM/min
[22]
  Km: 109 µM
  Vmax: 0.091 µM/min
[23]
  Km: 92 µM
  Vmax: 0.181 µM/min
[24]
  Km: 30 µM
  Vmax: 0.0287 µM/min
[25]
  Km: 26 µM
  Vmax: 0.0776 µM/min
[26]
  Km: 26 µM
  Vmax: 0.035 µM/min
[27]
  Km: 199 µM
  Vmax: 0.0206 µM/min
[28]
  Km: 1360 µM
  Vmax: 0.0061 µM/min
[29]
  Km: 10 µM
  Vmax: 0.41 µM/min
[30]
  Km: 61 µM
  Vmax: 0.132 µM/min
[31]
  Km: 50 µM
  Vmax: 0.0305 µM/min
[32]
  Km: 30 µM
  Vmax: 0.13 µM/min
[33]
  Km: 410 µM
  Vmax: 0.133 µM/min
[34]
  Km: 1 µM
  Vmax: 0.0472 µM/min
[35]
  Km: 30 µM
  Vmax: 0.0967 µM/min
[36]
  Km: 30 µM
  Vmax: 0.026 µM/min
[37]
  Km: 650 µM
  Vmax: 0.273 µM/min
[38]
  Km: 20 µM
  Vmax: 0.109 µM/min
[39]
  Km: 250 µM
  Vmax: 0.0337 µM/min
[40]
  Km: 22 µM
  Vmax: 0.095 µM/min
[41]
  Km: 91 µM
  Vmax: 0.212 µM/min
[42]
  Km: 240 µM
  Vmax: 0.0099 µM/min
Not read [43]
  Km: 19 µM
  Vmax: 0.35 µM/min
Not read [44]
  Km: 8 µM
  Vmax: 1.13 µM/min
